From ChEMBL document CHEMBL4257545, “Synthesis of novel perillyl-dihydropyrimidinone hybrids designed for antiproliferative activity” (Medchemcomm, 2018)
Active and inactive are the calls of the source. No cut-off for these calls is given here.

Assays:
[1] = system: UACC-62; test: Antiproliferative activity against human UACC62 cells assessed as cell growth inhibition after 48 hrs by sulforhodamine B assay; format: functional; conditions: UACC-62, 48 h
Method in brief: (§1)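 Human tumour lines and HaCaT normal keratinocytes in 96-well plates, exposed to compound in DMSO/RPMI (final DMSO 0.2%) for 48 h at 37 °C, 5% CO2. Cells were fixed with 50% trichloroacetic acid at time zero and after treatment. Protein was stained with sulforhodamine B and read at 540 nm. TGI (total growth inhibition) was derived by non-linear regression from triplicate runs.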

[2] = system: U-251; test: Antiproliferative activity against human U251 cells assessed as cell growth inhibition after 48 hrs by sulforhodamine B assay; format: functional; conditions: U-251, 48 h; method in brief: as §1
[3] = system: MCF7; test: Antiproliferative activity against human MCF7 cells assessed as cell growth inhibition after 48 hrs by sulforhodamine B assay; format: functional; conditions: MCF7, 48 h; method in brief: as §1
[4] = system: NCI/ADR-RES; test: Antiproliferative activity against human NCI/ADR-RES cells assessed as cell growth inhibition after 48 hrs by sulforhodamine B assay; format: functional; method in brief: as §1
[5] = system: 786-0; test: Antiproliferative activity against human 786-0 cells assessed as cell growth inhibition after 48 hrs by sulforhodamine B assay; format: functional; conditions: 786-0, 48 h; method in brief: as §1
[6] = system: NCI-H460; test: Antiproliferative activity against human NCI-H460 cells assessed as cell growth inhibition after 48 hrs by sulforhodamine B assay; format: functional; conditions: NCI-H460, 48 h; method in brief: as §1
[7] = system: PC-3; test: Antiproliferative activity against human PC3 cells assessed as cell growth inhibition after 48 hrs by sulforhodamine B assay; format: functional; conditions: PC-3, 48 h; method in brief: as §1
[8] = system: OVCAR-3; test: Antiproliferative activity against human OVCAR3 cells assessed as cell growth inhibition after 48 hrs by sulforhodamine B assay; format: functional; conditions: OVCAR-3, 48 h; method in brief: as §1
[9] = system: HT-29; test: Antiproliferative activity against human HT-29 cells assessed as cell growth inhibition after 48 hrs by sulforhodamine B assay; format: functional; conditions: HT-29, 48 h; method in brief: as §1
[10] = system: HaCaT; test: Cytotoxicity against human HaCaT cells assessed as cell growth inhibition after 48 hrs by sulforhodamine B assay; format: cell-based; method in brief: as §1
[11] = Selectivity index, ratio of TGI for human HaCaT cells to TGI for human U251 cells; format: toxicity; conditions: HaCaT cells and U251 cells, read-out: Selectivity Index
[12] = system: MCF7; test: Antiproliferative activity against human MCF7 cells at 25 uM after 48 hrs by sulforhodamine B assay; format: functional, cell-based
Method in brief: (§2)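 Growth-inhibition profile of each tumour line at a single compound concentration of 25 μM. Cells were treated in DMSO/RPMI (final DMSO 0.2%) for 48 h at 37 °C, 5% CO2. Cells were fixed with 50% TCA before and after exposure. Cellular protein was quantified by sulforhodamine B staining at 540 nm.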

[13] = system: NCI/ADR-RES; test: Antiproliferative activity against human NCI/ADR-RES cells at 25 uM after 48 hrs by sulforhodamine B assay; format: functional, cell-based; method in brief: as §2
[14] = system: 786-0; test: Antiproliferative activity against human 786-0 cells at 25 uM after 48 hrs by sulforhodamine B assay; format: functional, cell-based; method in brief: as §2
[15] = system: HT-29; test: Antiproliferative activity against human HT-29 cells at 25 uM after 48 hrs by sulforhodamine B assay; format: functional, cell-based; method in brief: as §2
[16] = system: UACC-62; test: Antiproliferative activity against human UACC62 cells at 25 uM after 48 hrs by sulforhodamine B assay; format: functional, cell-based; method in brief: as §2
[17] = system: PC-3; test: Antiproliferative activity against human PC3 cells at 25 uM after 48 hrs by sulforhodamine B assay; format: functional, cell-based; method in brief: as §2
[18] = system: OVCAR-3; test: Antiproliferative activity against human OVCAR3 cells at 25 uM after 48 hrs by sulforhodamine B assay; format: functional, cell-based; method in brief: as §2

| Structure (SMILES) | TGI [1] [µM] | TGI [2] [µM] | TGI [3] [µM] | TGI [4] [µM] | TGI [5] [µM] | TGI [6] [µM] | TGI [7] [µM] | TGI [8] [µM] | TGI [9] [µM] | TGI [10] [µM] | selectivity ratio [11] | Activity [12] | Activity [13] | Activity [14] | Activity [15] | Activity [16] | Activity [17] | Activity [18] |
| --- | --- | --- | --- | --- | --- | --- | --- | --- | --- | --- | --- | --- | --- | --- | --- | --- | --- | --- |
| C=C(C)[C@@H]1CC=C(Cn2cc(COc3cccc(C4NC(=O)NC(C)=C4C(=O)OCC)c3)nn2)CC1 (some centres not stated) | 22.9 | 12.2 | 42.5 | > 100 | 39.7 | > 100 | > 100 | 18.4 | 73.4 | 507.82 | 41.7 |  |  |  |  |  |  |  |
| C=C(C)[C@@H]1CC=C(Cn2cc(COc3ccccc3C3NC(=O)NC4=C3C(=O)CC(C)(C)C4)nn2)CC1 (some centres not stated) | 26.5 | 27 | 45 | > 100 | 26.7 | 38.7 | 21.7 | 11.8 | 28.9 | 78.72 |  |  |  |  |  |  |  |  |
| COc1cccc2c1C(=O)c1c(O)c3c(c(O)c1C2=O)C[C@@](O)(C(=O)CO)C[C@@H]3O[C@H]1C[C@H](N)[C@H](O)[C@H](C)O1 [DOXORUBICIN] | 1.66 | 0.09 | 0.99 | 0.78 | 0.02 | 0.46 | 15.7 | 0.04 | 0.88 | 1.47 |  |  |  |  |  |  |  |  |
| C=C(C)[C@@H]1CC=C(Cn2cc(COc3ccc(C4NC(=O)NC(C)=C4C(C)=O)cc3OC)nn2)CC1 (some centres not stated) | 3.83 | 77.9 | 53.3 | 80.2 | 88.1 | > 100 | 85.7 | 48 | 95 | 147.92 |  |  |  |  |  |  |  |  |
| C=C(C)[C@@H]1CC=C(Cn2cc(COc3ccc(C4NC(=O)NC(C)=C4C(=O)OCC)cc3)nn2)CC1 (some centres not stated) | 19.2 | 12.4 | 43.1 | > 100 | 97.1 | > 100 | 92.2 | 6.9 | 77.1 | 165.69 |  |  |  |  |  |  |  |  |
| C=C(C)[C@@H]1CC=C(Cn2cc(COc3cc(C4NC(=O)NC(C)=C4C(=O)OCC)ccc3OC)nn2)CC1 (some centres not stated) | 37.8 | 98.1 | > 100 | > 100 | > 100 | > 100 | > 100 | 13.5 | > 100 | 79.75 |  |  |  |  |  |  |  |  |
| CCOC(=O)C1=C(C)NC(=O)NC1c1cccc(O)c1 (configuration not stated) |  |  |  |  |  |  |  |  |  |  |  | Active | Active | Active | Active | Active | Active | Active |
| C=C(C)[C@@H]1CC=C(Cn2cc(COc3ccc(C4NC(=O)NC(C)=C4C(=O)OCC)cc3OC)nn2)CC1 (some centres not stated) | 26.7 | 11.3 | 82.5 | > 100 | 87.3 | > 100 | 54.4 | 53.8 | > 100 | 75.76 |  |  |  |  |  |  |  |  |
| C=C(C)[C@@H]1CC=C(Cn2cc(COc3cccc(C4NC(=O)NC5=C4C(=O)CC(C)(C)C5)c3)nn2)CC1 (some centres not stated) | 20.9 | 26 | 31 | > 100 | > 100 | 51.6 | 21.9 | > 100 | 49 | 36.44 |  |  |  |  |  |  |  |  |
| C=C(C)[C@@H]1CC=C(Cn2cc(COc3cccc(C4NC(=O)NC(C)=C4C(C)=O)c3)nn2)CC1 (some centres not stated) | 31.6 | 30.5 | 43 | > 100 | 44.1 | > 100 | 49.8 | 13.3 | 86.2 | 115.66 |  |  |  |  |  |  |  |  |
| C=C(C)[C@@H]1CC=C(Cn2cc(COc3ccccc3C3NC(=O)NC(C)=C3C(=O)OCC)nn2)CC1 (some centres not stated) | > 100 | > 100 | > 100 | > 100 | > 100 | > 100 | > 100 | 81.2 | > 100 | 294.37 |  |  |  |  |  |  |  |  |
| CCOC(=O)C1=C(C)NC(=S)NC1c1cccc(O)c1 (configuration not stated) |  |  |  |  |  |  |  |  |  |  |  | Active | Active | Active | Active | Active | Active | Active |
| C=C(C)[C@@H]1CC=C(Cn2cc(COc3cc(C4NC(=O)NC5=C4C(=O)CC(C)(C)C5)ccc3OC)nn2)CC1 (some centres not stated) | 62 | 8.28 | 44.8 | > 100 | > 100 | > 100 | 79.9 | > 100 | > 100 | 451.02 | 54.5 |  |  |  |  |  |  |  |
| C=C(C)[C@@H]1CC=C(Cn2cc(COc3ccc(C4NC(=O)NC5=C4C(=O)CC(C)(C)C5)cc3OC)nn2)CC1 (some centres not stated) | 86.2 | 44 | 91.9 | > 100 | > 100 | > 100 | > 100 | 95 | > 100 | 71.34 |  |  |  |  |  |  |  |  |
| C=C(C)[C@@H]1CC=C(Cn2cc(COc3ccc(C4NC(=O)NC(C)=C4C(C)=O)cc3)nn2)CC1 (some centres not stated) | 20.5 | 20 | 29 | > 100 | 23.3 | 78.2 | 49.3 | 32.6 | 62.6 | 44.47 |  |  |  |  |  |  |  |  |
| C=C(C)[C@@H]1CC=C(Cn2cc(COc3ccc(C4NC(=O)NC5=C4C(=O)CC(C)(C)C5)cc3)nn2)CC1 (some centres not stated) | 29.9 | 6.61 | > 100 | > 100 | 53.2 | > 100 | 24 | 29.3 | > 100 | 436.18 | 66 |  |  |  |  |  |  |  |
| C=C(C)[C@@H]1CC=C(Cn2cc(COc3cc(C4NC(=O)NC(C)=C4C(C)=O)ccc3OC)nn2)CC1 (some centres not stated) | > 100 | > 100 | > 100 | 84.9 | > 100 | > 100 | > 100 | > 100 | 96 | 486.19 |  |  |  |  |  |  |  |  |
| C=C(C)[C@@H]1CC=C(Cn2cc(COc3ccccc3C3NC(=O)NC(C)=C3C(C)=O)nn2)CC1 (some centres not stated) | 34.2 | 30.2 | 68.7 | > 100 | 80.3 | 83.1 | 62 | 34.3 | 79.5 | 29.51 |  |  |  |  |  |  |  |  |
